Data published in ChEMBL document CHEMBL4145529, “Design, synthesis and biological evaluation of hybrid nitroxide-based non-steroidal anti-inflammatory drugs” (Eur J Med Chem, 2018).

Assays:
[1] = target: T1, Prostaglandin G/H synthase 2 (Homo sapiens) (UniProt P35354); experiment: Inhibition of COX2-induced PGE2 production in human A549 cells assessed as PGE2 level at 30 uM by ELISA (reference value: 57 +/- 4 pg/ml); format: cell-based
T1 sequence (whole entry): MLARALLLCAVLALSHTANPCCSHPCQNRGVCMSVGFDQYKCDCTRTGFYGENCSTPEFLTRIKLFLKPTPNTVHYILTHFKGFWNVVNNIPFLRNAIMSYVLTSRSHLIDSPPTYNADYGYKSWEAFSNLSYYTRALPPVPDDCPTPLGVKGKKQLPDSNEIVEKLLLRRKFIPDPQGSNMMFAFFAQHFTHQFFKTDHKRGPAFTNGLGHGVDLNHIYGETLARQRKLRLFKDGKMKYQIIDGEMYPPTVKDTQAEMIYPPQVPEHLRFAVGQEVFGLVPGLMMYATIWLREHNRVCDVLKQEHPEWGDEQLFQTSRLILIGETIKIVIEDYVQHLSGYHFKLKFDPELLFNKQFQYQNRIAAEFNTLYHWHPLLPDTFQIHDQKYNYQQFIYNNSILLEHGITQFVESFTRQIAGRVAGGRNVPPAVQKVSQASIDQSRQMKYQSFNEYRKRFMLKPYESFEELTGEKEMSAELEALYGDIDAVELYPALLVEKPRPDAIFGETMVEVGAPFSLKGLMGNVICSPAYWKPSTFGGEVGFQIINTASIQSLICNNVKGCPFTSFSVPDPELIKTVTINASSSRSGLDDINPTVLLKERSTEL
Outline: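 A549 NSCLC cells treated with compounds at 30 μM; prostaglandin E2 released via COX quantified by ELISA, reported as pg/mL; mean ± S.D. of 3 determinations each repeated in duplicate; Student's t-test for significance.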

[2] = target: T1, Prostaglandin G/H synthase 2 (Homo sapiens); experiment: Inhibition of COX2-induced PGE2 production in human A549 cells assessed as PGE2 level at 4 uM by ELISA (reference value: 126 +/- 17 pg/ml); format: cell-based
Outline: (§1)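 COX-derived PGE2 released by A549 cells, measured by ELISA in pg/mL. Test concentrations 4 or 90 μM; combination wells got aspirin + Tempol at 90 μM each. Mean ± S.D. of 3 determinations, each in duplicate; Student's t-test.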

661W [3] = experiment: Antioxidant activity in mouse 661W cells assessed as inhibition of antimycin-induced mitochondrial ROS production at 50 uM by fluorescence assay relative to control; format: functional
661W [4] = experiment: Antioxidant activity in mouse 661W cells assessed as inhibition of antimycin-induced mitochondrial ROS production at 10 uM by fluorescence assay relative to control; format: functional
661W [5] = experiment: Antioxidant activity in mouse 661W cells assessed as inhibition of antimycin-induced mitochondrial ROS production at 100 uM by fluorescence assay relative to control; format: functional
[6] = target: T1, Prostaglandin G/H synthase 2 (Homo sapiens); experiment: Inhibition of COX2-induced PGE2 production in human A549 cells assessed as PGE2 level at 90 uM by ELISA; format: cell-based; outline: as §1
NCI-H1299 [7] = experiment: Growth inhibition of human NCI-H1299 cells assessed as cell growth at 900 uM in presence of tempol by MTT assay relative to control; format: functional; conditions: read-out: Activity
Outline: (§2)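 NCI-H1299 human NSCLC cells; proliferation measured by MTT assay with compounds at 90 or 900 μM, tested alone or as aspirin plus Tempol combination; growth expressed as % of control; mean ± S.D. of 3 experiments each in duplicate; significance by Student's t-test.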

NCI-H1299 [8] = experiment: Growth inhibition of human NCI-H1299 cells assessed as cell growth at 90 uM in presence of tempol by MTT assay relative to control; format: functional; conditions: read-out: Activity; outline: as §2
NCI-H1299 [9] = experiment: Growth inhibition of human NCI-H1299 cells assessed as cell growth at 90 uM by MTT assay relative to control; format: functional; conditions: read-out: Activity
Outline: (§3)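 NCI-H1299 cell growth by MTT assay, tested at 18–900 μM; combination wells got aspirin + Tempol at equal concentration. Given as % growth. Mean ± S.D. of 3 experiments, each run in duplicate; Student's t-test.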

NCI-H1299 [10] = experiment: Growth inhibition of human NCI-H1299 cells assessed as cell growth at 900 uM by MTT assay relative to control; format: functional; conditions: read-out: Activity; outline: as §3
[11] = target: T1, Prostaglandin G/H synthase 2 (Homo sapiens); experiment: Inhibition of COX2-induced PGE2 production in human A549 cells assessed as PGE2 level at 90 uM in presence of aspirin by ELISA (reference value: 126 +/- 17 pg/ml); format: cell-based; outline: as §1
NCI-H1299 [12] = experiment: Growth inhibition of human NCI-H1299 cells assessed as cell growth at 900 uM in presence of aspirin by MTT assay relative to control; format: functional; conditions: read-out: Activity; outline: as §3
NCI-H1299 [13] = experiment: Growth inhibition of human NCI-H1299 cells assessed as cell growth at 90 uM in presence of aspirin by MTT assay relative to control; format: functional; conditions: read-out: Activity; outline: as §3
A549 [14] = experiment: Anti-oxidant activity in human A549 cells assessed as inhibition of H2O2-induced ROS production by measuring ROS level at 100 uM by DCFH-DA staining based fluorescence assay (reference value: 194 +/- 13%); format: functional; design: scale not given: the % may be the effect or the level left
A549 [15] = experiment: Effect on basal ROS level in human A549 cells at 100 uM by DCFH-DA staining based fluorescence assay (reference value: 100 +/- 5%); format: cell-based; conditions: a549, 100 µM

CC(=O)Oc1cc2c(cc1C(=O)O)C(C)(C)N([O])C2(C)C
Activity [1]: 52 pg/mL

CC(=O)Oc1ccccc1C(=O)NC1CC(C)(C)N([O])C(C)(C)C1
Activity [2]: 99 pg/mL | Activity [1]: 54 pg/mL

CC(=O)Oc1ccccc1C(=O)Nc1ccc2c(c1)C(C)(C)N([O])C2(C)C
Activity [1]: 45 pg/mL

CC(=O)Oc1ccccc1C(=O)OC1CC(C)(C)N([O])C(C)(C)C1
Activity [2]: 87 pg/mL | Activity [1]: 31 pg/mL

CC1(C)CC(C(=O)Oc2ccccc2C(=O)O)C(C)(C)N1[O] (configuration not stated)
Activity [1]: 34 pg/mL

CC1(C)CC(C(=O)Oc2ccccc2C(=O)OCc2ccccc2)CC(C)(C)N1[O]
Activity [1]: 23 pg/mL

CC1(C)c2cc(O)c(C(=O)O)cc2C(C)(C)N1[O]
Activity [1]: 50 pg/mL

COc1ccc2c(c1)c(CC(=O)Nc1ccc3c(c1)C(C)(C)N([O])C3(C)C)c(C)n2C(=O)c1ccc(Cl)cc1
inhibition (661W [3]): 82.3% | inhibition (661W [4]): 97.6% | inhibition (661W [5]): 88.4% | Activity [1]: 58 pg/mL

CC(=O)Oc1ccccc1C(=O)O [ASPIRIN]
Activity [6]: 79 pg/mL | growth at 900 µM (NCI-H1299 [7]): 53% | growth at 90 µM (NCI-H1299 [8]): 102% | growth at 90 µM (NCI-H1299 [9]): 103% | growth at 900 µM (NCI-H1299 [10]): 49%

CC1=C[C@H](O)CC(C)(C)[C@H]1/C=C/C(C)=C/C=C/C(C)=C/C=C/C=C(C)/C=C/C=C(C)/C=C/C1=C(C)C[C@@H](O)CC1(C)C [LUTEIN]
inhibition at 10 µM (661W [4]): 89.7%

CC1(C)CC(O)CC(C)(C)N1[O] [TEMPOL]
Activity [6]: 105 pg/mL | Activity [11]: 75 pg/mL | growth at 900 µM (NCI-H1299 [12]): 53% | growth at 90 µM (NCI-H1299 [9]): 100% | growth at 90 µM (NCI-H1299 [13]): 102% | growth at 900 µM (NCI-H1299 [10]): 98% | Activity (A549 [14]): 155% | Activity (A549 [15]): 103%
